Active and inactive are the calls of the source. The calls are words filed in the database; no cut-off is given here.
biological target: T1, Choline kinase alpha (Homo sapiens, UniProt P35790); assay: Inhibition of recombinant human ChoKalpha using choline as substrate by ultraviolet spectroscopic assay; settings: not given
How it was run: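 Coupled ATP-regeneration assay with recombinant human ChoKα1 (N-terminal His tag, pET28a, >95% pure) at 10–50 nM monomer. A340 read over 10–30 min. Initial rates taken across 2-fold inhibitor dilutions and fitted to a dose–response model for IC50.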
Target sequence in this assay (P35790 whole entry): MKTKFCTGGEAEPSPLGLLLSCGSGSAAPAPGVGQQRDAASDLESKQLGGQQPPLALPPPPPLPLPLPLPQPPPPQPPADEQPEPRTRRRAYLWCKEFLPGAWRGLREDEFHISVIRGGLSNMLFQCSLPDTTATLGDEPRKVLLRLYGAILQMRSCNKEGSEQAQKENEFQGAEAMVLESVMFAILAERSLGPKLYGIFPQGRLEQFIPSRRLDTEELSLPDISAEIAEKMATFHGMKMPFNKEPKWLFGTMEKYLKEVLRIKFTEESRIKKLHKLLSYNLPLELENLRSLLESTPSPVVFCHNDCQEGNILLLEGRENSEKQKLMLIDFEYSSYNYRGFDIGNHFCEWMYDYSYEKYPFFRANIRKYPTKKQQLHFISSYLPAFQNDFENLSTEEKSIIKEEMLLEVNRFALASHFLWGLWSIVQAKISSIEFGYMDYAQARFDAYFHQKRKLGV

| Compound | IC50 |
| --- | --- |
| O[C@](CCc1ccccc1OC1CCOCC1)(c1ccccc1)C1CN2CCC1CC2 (some centres not stated) | 20 nM |

system: not listed separately; assay: Induction of apoptosis in human MCF12A cells upto 40 uM after 24 hrs by caspase-3/7 assay; assay type: cell-based; settings: mcf-12a
How it was run: (§1)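 Cells exposed to compounds for 24 h, then caspase activity measured with the Apo-ONE homogeneous caspase-3/7 assay. Apoptosis expressed as a percentage of vehicle-treated cells, from one representative experiment.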

| Compound | Activity |
| --- | --- |
| CN1CCCN(Cc2ccc(-c3ccc(CN4CCCN(C)CC4)cc3)cc2)CC1 | Non-toxic |
| CN1CCCN(Cc2ccc(-c3ccc(CN4CCCN(C)CC4)cc3C#N)c(F)c2)CC1 | Non-toxic |

system: MDA-MB-468; assay: Cytotoxicity against human MDA-MB-468 cells after 72 hrs by MTT assay; assay type: functional, cell-based; settings: MDA-MB-468, 72 h

| Compound | IC50 |
| --- | --- |
| CN(c1ccc(Cl)cc1)c1cc[n+](Cc2ccc(-c3ccc(C[n+]4ccc(N(C)c5ccc(Cl)cc5)c5ccccc54)cc3)cc2)c2ccccc12 [RSM-932A] | 2400 nM |

biological target: T1, Choline kinase alpha; settings: not given
Target sequence in this assay (P35790 whole entry): as above

| Compound | Kd |
| --- | --- |
| CN1CCCN(Cc2ccc(-c3cc(F)c(CN4CCCN(C)CC4)c(F)c3)cc2)CC1 | 0.259 µM |
| O=C(N1CCCCCC1)N1CCNCC1 | 340 µM |
| CN1CCCN(Cc2ccc(-c3ccc(CN4CCCN(C)CC4)cc3F)cc2)CC1 | 0.211 µM |
| COC(=O)c1ccc(-c2ccc(CN3CCCN(C)CC3)cc2)cc1 | 2.4 µM |
| CN1CCCN(Cc2ccc3ccccc3c2)CC1 | 4.3 µM |
| CN1CCCN(Cc2ccc(-c3ccc(CN4CCCN(C)CC4)cc3C#N)cc2)CC1 | 0.01 µM |
| CN1CCCN(Cc2ccc(-c3ccc(C(F)(F)F)cc3)cc2)CC1 | 4 µM |
| CN1CCCN(Cc2ccc(-c3ccc(CN4CCCN(C)CC4)cc3)cc2)CC1 | 0.382 µM |
| CN1CCCN(Cc2ccc3ncccc3c2)CC1 | 4 µM |
| CN1CCCN(Cc2ccc(-c3ccc(CN4CCCN(C)CC4)c(F)c3F)cc2)CC1 | 0.021 µM |
| Nc1cc(C(F)(F)F)ncn1 | 630 µM |
| CN1CCCN(Cc2ccc(-c3ccc(N4CCN(C)CC4)cc3)cc2)CC1 | 0.769 µM |
| CN1CCCN(Cc2ccc(-c3ccc(CN4CCCN(C)CC4)cc3C#N)c(F)c2)CC1 | 0.099 µM |
| CN1CCCN(c2ccc(CO)cc2)CC1 | 194 µM |
| CN1CCCN(Cc2ccc(-c3ccc(CN4CCCN(C)CC4)c(Cl)c3)cc2)CC1 | 0.088 µM |
| CN1CCNCC(Cc2ccc3ncccc3c2)C1 (configuration not stated) | 7 µM |
| CN1CCCN(Cc2ccc(-c3ccc(C(=O)N4CCCN(C)CC4)cc3)cc2)CC1 | 0.195 µM |
| CN1CCCN(Cc2ccc(-c3ccccc3)cc2)CC1 | 3.7 µM |
| CN1CCCN(Cc2ccc(CN)cc2)CC1 | 132 µM |
| COc1ccc(-c2ccc(CN3CCCN(C)CC3)cc2)cc1 | 3.8 µM |

biological target: T1, Choline kinase alpha; settings: not given; remark: another data set of the same source
Target sequence in this assay (P35790 whole entry, looked up): as the sequence (P35790 whole entry) above

| Compound | Ka |
| --- | --- |
| CN1CCCN(Cc2ccc(-c3cc(F)c(CN4CCCN(C)CC4)c(F)c3)cc2)CC1 | 125 mM⁻¹ s⁻¹ |
| CN1CCCN(Cc2ccc(-c3ccc(CN4CCCN(C)CC4)cc3F)cc2)CC1 | 93 mM⁻¹ s⁻¹ |
| CN1CCCN(Cc2ccc(-c3ccc(CN4CCCN(C)CC4)cc3C#N)cc2)CC1 | 676 mM⁻¹ s⁻¹ |
| CN1CCCN(Cc2ccc(-c3ccc(CN4CCCN(C)CC4)cc3)cc2)CC1 | 94 mM⁻¹ s⁻¹ |
| CN1CCCN(Cc2ccc(-c3ccc(CN4CCCN(C)CC4)c(F)c3F)cc2)CC1 | 718 mM⁻¹ s⁻¹ |
| CN1CCCN(Cc2ccc(-c3ccc(CN4CCCN(C)CC4)cc3C#N)c(F)c2)CC1 | 112 mM⁻¹ s⁻¹ |
| CN1CCCN(Cc2ccc(-c3ccc(CN4CCCN(C)CC4)c(Cl)c3)cc2)CC1 | 235 mM⁻¹ s⁻¹ |

biological target: Carbonic anhydrase 2 (Homo sapiens, UniProt P00918); assay: Binding affinity to carbonic anhydrase2 (unknown origin) by surface plasmon resonance assay; settings: not given
How it was run: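 Carbonic anhydrase II, used as the reference surface, amine-coupled at a density similar to the ChoKα1 surface. 25 °C, 2-fold dilution series (fragments top at 300 μM). Single-step kinetics (Biacore) or FastStep (SensiQ). Kd from 1:1 binding model fits.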

| Compound | Kd |
| --- | --- |
| O=C(N1CCCCCC1)N1CCNCC1 | 1400 µM |
| Nc1cc(C(F)(F)F)ncn1 | 670 µM |
| CN1CCCN(Cc2ccc(CN)cc2)CC1 | 490 µM |

system: not listed separately; assay: Cytotoxicity against human MCF10A cells after 72 hrs by CyQuant cell proliferation assay; assay type: cell-based, MCF-10A; settings: MCF10A cells
How it was run: (§2)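 Cells from ATCC, used within 6 months, grown in the supplier-recommended medium. Treated with compound or vehicle for 72 h, then read by CyQuant proliferation kit. GI50 determined after correcting for cell count at time zero, with growth plotted as percent of vehicle-treated cells. Mean ±SD from ≥2 separate experiments.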

| Compound | GI50 at 72 h |
| --- | --- |
| CN1CCCN(Cc2ccc(-c3ccc(CN4CCCN(C)CC4)cc3)cc2)CC1 | 27 µM |
| CN1CCCN(Cc2ccc(-c3ccc(CN4CCCN(C)CC4)cc3C#N)c(F)c2)CC1 | 18 µM |

same assay, conditions: mcf-10a, 72 h

| Compound | %max |
| --- | --- |
| CN1CCCN(Cc2ccc(-c3ccc(CN4CCCN(C)CC4)cc3)cc2)CC1 | 77% |
| CN1CCCN(Cc2ccc(-c3ccc(CN4CCCN(C)CC4)cc3C#N)c(F)c2)CC1 | 99% |

system: not listed separately; assay: Cytotoxicity against human MCF10A cells after 72 hrs by MTT assay; assay type: cell-based; settings: MCF-10A

| Compound | IC50 |
| --- | --- |
| CN(c1ccc(Cl)cc1)c1cc[n+](Cc2ccc(-c3ccc(C[n+]4ccc(N(C)c5ccc(Cl)cc5)c5ccccc54)cc3)cc2)c2ccccc12 [RSM-932A] | 7.1 µM |

system: MDA-MB-415; assay: Induction of apoptosis in human MDA-MB-415 cells expressing ChoKalpha after 24 hrs by caspase-3/7 assay; assay type: functional, cell-based; settings: not given; how it was run: as §1

| Compound | Activity |
| --- | --- |
| CN1CCCN(Cc2ccc(-c3ccc(CN4CCCN(C)CC4)cc3)cc2)CC1 | Active |
| CN1CCCN(Cc2ccc(-c3ccc(CN4CCCN(C)CC4)cc3C#N)c(F)c2)CC1 | Active |

system: MDA-MB-468; assay: Cytotoxicity against human MDA-MB-468 cells expressing ChoKalpha after 72 hrs by CyQuant cell proliferation assay; assay type: functional; settings: not given; how it was run: as §2

| Compound | %max |
| --- | --- |
| CN1CCCN(Cc2ccc(-c3ccc(CN4CCCN(C)CC4)cc3)cc2)CC1 | 163% |
| CN1CCCN(Cc2ccc(-c3ccc(CN4CCCN(C)CC4)cc3C#N)c(F)c2)CC1 | 139% |

same assay, conditions: Homo sapiens, MDA-MB-468, 72 h

| Compound | GI50 |
| --- | --- |
| CN1CCCN(Cc2ccc(-c3ccc(CN4CCCN(C)CC4)cc3)cc2)CC1 | 9 µM |
| CN1CCCN(Cc2ccc(-c3ccc(CN4CCCN(C)CC4)cc3C#N)c(F)c2)CC1 | 7 µM |

system: not listed separately; assay: Effect on phosphocholine level in human MCF12A cells after 24 hrs by NMR analysis; assay type: ADME, cell-based; settings: mcf-12a
How it was run: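 Cells grown with increasing compound concentrations or vehicle (DMSO) for 24 h, then counted and checked for viability by Trypan blue exclusion. 5 ×10^6 viable cells washed twice in ice-cold d-PBS and extracted by vortexing 30 s in 6 mL ice-cold 100% methanol. Intracellular choline and phosphocholine quantified by NMR.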

| Compound | Activity |
| --- | --- |
| CN1CCCN(Cc2ccc(-c3ccc(CN4CCCN(C)CC4)cc3C#N)c(F)c2)CC1 | Non-toxic |

biological target: T1, Choline kinase alpha; settings: not given; remark: another data set of the same source
Target sequence in this assay (P35790 whole entry): as above

| Compound | IC50 |
| --- | --- |
| CN1CCCN(Cc2ccc(-c3cc(F)c(CN4CCCN(C)CC4)c(F)c3)cc2)CC1 | 0.255 µM |
| O=C(N1CCCCCC1)N1CCNCC1 | > 300 µM |
| CN1CCCN(Cc2ccc(-c3ccc(CN4CCCN(C)CC4)cc3F)cc2)CC1 | 0.165 µM |
| COC(=O)c1ccc(-c2ccc(CN3CCCN(C)CC3)cc2)cc1 | 4.95 µM |
| CN1CCCN(Cc2ccc3ccccc3c2)CC1 | 2.6 µM |
| CN1CCCN(Cc2ccc(-c3ccc(CN4CCCN(C)CC4)cc3C#N)cc2)CC1 | 0.066 µM |
| CN1CCCN(Cc2ccc(-c3ccc(C(F)(F)F)cc3)cc2)CC1 | 2.6 µM |
| CN1CCCN(Cc2ccc(-c3ccc(CN4CCCN(C)CC4)cc3)cc2)CC1 | 0.457 µM |
| CN1CCCN(Cc2ccc3ncccc3c2)CC1 | 3.9 µM |
| CN1CCCN(Cc2ccc(-c3ccc(CN4CCCN(C)CC4)c(F)c3F)cc2)CC1 | 0.233 µM |
| Nc1cc(C(F)(F)F)ncn1 | > 300 µM |
| CN1CCCN(Cc2ccc(-c3ccc(N4CCN(C)CC4)cc3)cc2)CC1 | 1.3 µM |
| CN1CCCN(Cc2ccc(-c3ccc(CN4CCCN(C)CC4)cc3C#N)c(F)c2)CC1 | 0.085 µM |
| CN1CCCN(c2ccc(CO)cc2)CC1 | > 2000 µM |
| CN1CCCN(Cc2ccc(-c3ccc(CN4CCCN(C)CC4)c(Cl)c3)cc2)CC1 | 0.268 µM |
| CN1CCNCC(Cc2ccc3ncccc3c2)C1 (configuration not stated) | 17.2 µM |
| CN1CCCN(Cc2ccc(-c3ccc(C(=O)N4CCCN(C)CC4)cc3)cc2)CC1 | 0.251 µM |
| CN1CCCN(Cc2ccc(-c3ccccc3)cc2)CC1 | 1.48 µM |
| CN1CCCN(Cc2ccc(CN)cc2)CC1 | 87 µM |
| COc1ccc(-c2ccc(CN3CCCN(C)CC3)cc2)cc1 | 1.43 µM |

biological target: T1, Choline kinase alpha; assay: Inhibition of ChoKalpha in human MDA-MB-468 cells assessed as reduction in phosphocholine level after 24 hrs by NMR analysis; assay type: cell-based; settings: not given
Target sequence in this assay (P35790 whole entry): as above

| Compound | IC50 |
| --- | --- |
| CN1CCCN(Cc2ccc(-c3ccc(CN4CCCN(C)CC4)cc3)cc2)CC1 | 2000 nM |

biological target: T1, Choline kinase alpha; assay: Inhibition of ChoKalpha in human MDA-MB-415 cells assessed as reduction in phosphocholine level after 24 hrs by NMR analysis; assay type: cell-based; settings: not given
Target sequence in this assay (P35790 whole entry): as above

| Compound | IC50 |
| --- | --- |
| CN1CCCN(Cc2ccc(-c3ccc(CN4CCCN(C)CC4)cc3C#N)c(F)c2)CC1 | 750 nM |

system: not listed separately; assay: Cytotoxicity against human MCF12A cells after 72 hrs by CyQuant cell proliferation assay; assay type: cell-based, MCF-12A; settings: MCF12A cells; how it was run: as §2

| Compound | GI50 at 72 h |
| --- | --- |
| CN1CCCN(Cc2ccc(-c3ccc(CN4CCCN(C)CC4)cc3)cc2)CC1 | 31 µM |
| CN1CCCN(Cc2ccc(-c3ccc(CN4CCCN(C)CC4)cc3C#N)c(F)c2)CC1 | > 40 µM |

same assay, conditions: mcf-12a, 72 h

| Compound | %max |
| --- | --- |
| CN1CCCN(Cc2ccc(-c3ccc(CN4CCCN(C)CC4)cc3)cc2)CC1 | 64% |
| CN1CCCN(Cc2ccc(-c3ccc(CN4CCCN(C)CC4)cc3C#N)c(F)c2)CC1 | 51% |

system: MDA-MB-415; assay: Cytotoxicity against human MDA-MB-415 cells expressing ChoKalpha after 72 hrs by CyQuant cell proliferation assay; assay type: functional; settings: not given; how it was run: as §2

| Compound | %max |
| --- | --- |
| CN1CCCN(Cc2ccc(-c3ccc(CN4CCCN(C)CC4)cc3)cc2)CC1 | 158% |
| CN1CCCN(Cc2ccc(-c3ccc(CN4CCCN(C)CC4)cc3C#N)c(F)c2)CC1 | 189% |

same assay, conditions: Homo sapiens, MDA-MB-415, 72 h

| Compound | GI50 |
| --- | --- |
| CN1CCCN(Cc2ccc(-c3ccc(CN4CCCN(C)CC4)cc3)cc2)CC1 | 4 µM |
| CN1CCCN(Cc2ccc(-c3ccc(CN4CCCN(C)CC4)cc3C#N)c(F)c2)CC1 | 2 µM |

biological target: T1, Choline kinase alpha; assay: Reversible binding affinity to human N-terminal truncated ChoKalpha1 (75 to 457 residues) ChoKalpha1 by STD NMR analysis; settings: not given
How it was run: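 Saturation-transfer difference NMR primary screen. On-resonance irradiation was at 0.8 ppm and off-resonance at 30 ppm, with excitation-sculpting water suppression; 320 scans were averaged.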
Target sequence in this assay (P35790 whole entry, looked up): as the sequence (P35790 whole entry) above

| Compound | Activity |
| --- | --- |
| Cc1cc(O)cc(C)c1C#N | Active |

— ChEMBL document CHEMBL3763032, “Novel Small Molecule Inhibitors of Choline Kinase Identified by Fragment-Based Drug Discovery” (J Med Chem, 2016)
